Article PMC3995353 (Biopolymers, 2014)

Tested on: Chinese Hamster Ovary (CHO) cells
Test: Cytotoxicity, MTT assay in CHO cells
Type: cell-based
Conditions: 5 μM, 48 hours
How it was run: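 CHO cells seeded in 96-well plates, test compound added at concentrations up to 20 μM, then 48 h at 37°C, 5% CO2, humidified (cells adhere during incubation). MTT (50 μg/well) added for 6 h. Formazan dissolved in acidified isopropanol (90% isopropanol:10% Triton X-100:0.4% HCl), OD read at 550 nm as relative viability. Mean ± standard error, ≥3 experiments.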

Substance: Melittin
- cell viability (positive control): complete loss of cell viability
